PTPN22 inh 2: inhibitors of human LYP (PTPN22) phosphatase; AID 640; Q9Y2R2; 96,000 compounds, 0.21% hits; inhibition, % at 2 µM; recombinant LYP catalytic domain, DiFMUP fluorescence;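 active = inhibition at 2 µM at or above a set limit, the screen mean plus 3 SD, cut at about 24% in these data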;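 note: 0% = DMSO with enzyme and 100% = enzyme fully blocked by orthovanadate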
PLK1 inh: blocks human PLK1 kinase activity. P53350. recombinant PLK1 kinase, TR-FRET peptide phosphorylation. inhibition, % at 10 µM. 97,000 compounds, 0.53% hits. AID 619;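 active = inhibition of 50% or more in the single-concentration screen; inactive = inhibition below 50%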;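 note: 0% = DMSO max control and 100% = H-89 dihydrochloride min control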
Plk1 PBD FP: Plk1 (human) PBD binding inhibition. P53350. Plk1 PBD phosphopeptide binding, fluorescence polarization. inhibition, %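 (tested at about 20 µM)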. 97,000 compounds, 0.13% hits; in the data active = inhibition above about 34%, passing the limit was not always enough
LYP act: activators of human LYP (PTPN22) phosphatase; recombinant LYP, DiFMUP fluorescence; 0 = plate median, 100 = signal doubled; activation, % at 2 µM; 96,000 compounds, 0.11% hits;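 active = activation at 2 µM above a set limit, the mean plus 5 SD, cut at about 37% in these data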
HIV Rev-RRE inh: inhibitors of HIV-1 Rev-RRE RNA interaction | inhibition, % at 8 µM | P05866 | Rev peptide-RRE RNA binding, FRET | 97,000 compounds, 0.79% hits;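 active = inhibition above the screen-wide mean plus 3 SD, cut at about 35% in these data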;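 note: 0% = median DMSO wells and 100% = median Neomycin B control wells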
Target sequence (P05866 whole entry, looked up): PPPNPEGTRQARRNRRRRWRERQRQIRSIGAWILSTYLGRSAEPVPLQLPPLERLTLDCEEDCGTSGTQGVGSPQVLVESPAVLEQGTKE
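Test system: Cy5-tagged RRE RNA duplex with fluorescein-tagged Rev peptide | Read-out: % inhibition of FRET ratio versus controls | Probe or stimulus: Labelled Rev peptide | Incubation: 5 min RNA-compound premix plus 15 min binding step, 25 °C | Technique: FRET fluorescence readout | Benchmarks: DMSO low control, neomycin B high control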
PLAP activator: activators of human placental alkaline phosphatase. P05187. purified PLAP enzyme, luminescent substrate read-out; active compounds read high. activation fold at 20 µM. 96,000 compounds, 1.2% hits. AID 696; in the data active = activation fold above about 2
An asterisk follows results filed as active; . = no result shown; [ ] = dose if it differs, or a comment. Rows were chosen to be rich in hits. Some 2.7% of all compounds tested hit in one or more screens of this group.

SMILES	PTPN22 inh 2	PLK1 inh	Plk1 PBD FP	LYP act	HIV Rev-RRE inh	PLAP activator
CC(=O)CCc1c(C)[nH]c2ccccc2c1=O	11	-8	8	-9	4	1
Cc1ccc(C2CC2c2n[nH]c(=S)n2-c2ccc(C)cc2)cc1 (stereo not given)	3	-5	-3	0	0	2.1*
O=C(CCN1C(=O)COc2ccccc21)NCCCN1CCN(c2ccccc2F)CC1	-5	-13	-12	3	-2	1.1
O=c1[nH]cnc2scc(-c3ccccc3)c12	-2	68*	15	-1	0	0.9
Cc1ccc2nc(SCc3nc4c(cnn4-c4ccccc4)c(=O)[nH]3)[nH]c2c1	2	54*	5	0	3	1.1
CCc1ccc(C(C(=O)NCc2ccc(OC)cc2)N(CCOC)C(=O)Cc2cccs2)cc1 (stereo not given)	8	0	3	-6	2	0.9
O=C(Nc1ccc(N2CCN(C(=O)c3ccco3)CC2)c(Cl)c1)c1cccs1	6	-8	-4	-6	9	0.9
Cc1ccc(N=Cc2cccc(O)c2O)c(C)c1	15	2	-5	-14	9	1
O=C(Nc1nc(-c2ccccn2)cs1)c1ccc(Cl)s1	.	.	.	.	.	1.2
CCCCOC(=O)c1ccc(NC(=O)CSCc2n[nH]c(=O)[nH]2)cc1	0	-8	-36	-1	3	2.1*
NC(=O)C[n+]1cccc2ccccc21	-6	-13	0	12	37*	1
O=C1c2ccccc2-c2onc3ccc(NCCCn4ccnc4)c1c23	-5	68*	35	4	137*[fluorescence artefact?]	1.5
Cc1nc2cc(NC(=O)Nc3nccs3)ccc2n1C	-11	3	-3	10	10	2*
c1n[nH]c(SCCCCSc2ncn[nH]2)n1	-1	-26	-13	3	10	2.6*
CN(C)c1ccc(/C=c2\sc3nc(-c4ccccc4)nn3c2=O)cc1	5	-16	-35	-7	75*	1
Cc1cc2nc(CCN(C(=S)NCC(C)C)C3CCCC3)[nH]c2cc1C	-4	-10	1	8	-4	2.4*
COc1cccc(C2C3CN(C)CC=C3C(C#N)=C(N)C2(C#N)C#N)c1OC (stereo not given)	-6	-13	21	4	85*[fluorescence artefact?]	1.1
CCOC(=O)Cc1[nH]nc2c1C(c1cccc(OC)c1OC)C(C#N)=C(N)O2 (stereo not given)	.	.	.	.	.	2.2*
CCOC(=O)c1c(N)sc2c(OCC)c(Br)ccc12	-2	-10	7	1	10	.
Cc1nc2cc(-c3cccs3)[nH]n2c(=O)c1C	0	-9	-2	1	7	.
COC(=O)C1=C(N)Oc2cc(C)n(CCc3ccccc3)c(=O)c2C1c1cccnc1 (stereo not given)	-8	-5	23	5	4	2*
CN1CC=C2C(C#N)=C(N)C(C#N)(C#N)[C@H](c3cccs3)[C@H]2C1	-9	2	-8	1	58*	.
O=C1c2cnc3nc(SCc4ccccc4)nn3c2CC2c3ccccc3CCN12 (stereo not given)	19	-7	19	-14	9	1
O=C1N/C(=C/c2ccc(N3CCOCC3)cc2)C(=O)N1Cc1ccc(F)cc1	3	-7	-11	-4	5	0.9
COc1ccc(O)c(C(=O)c2cc(C#N)c(=O)n(-c3c(C)n(C)n(-c4ccccc4)c3=O)c2)c1	6	-8	-133	-6	92*[fluorescence artefact?]	1
SMILES	PTPN22 inh 2	PLK1 inh	Plk1 PBD FP	LYP act	HIV Rev-RRE inh	PLAP activator
Cc1ccc(Cn2c(=N)c(C(=O)NCc3ccco3)cc3c(=O)n4ccccc4nc32)cc1	31*	4	-12	-28	27	.
COc1ccc(-n2c(O)cnc2Nc2nc(C)cc(C)n2)cc1OC	0	-9	-2	0	7	2.7*
Clc1ccc(-c2nnc(-c3ccco3)o2)cc1	-2	-16	-20	1	2	1
C=CCNC(=S)NNC(=O)c1cccn(Cc2ccc(Cl)cc2Cl)c1=O	49*	-11	-12	-47	-1	1.2
Cc1coc2cc3oc(=O)c4c(c3cc12)CCC4	.	.	.	.	.	1
Cc1cc2oc(=O)cc(CN3CCc4ccccc43)c2cc1Cl	0	-9	-6	-2	3	0.9
Cc1ccccc1OCc1nc2ccccc2c(=O)n1N	-1	-2	-1	1	7	0.9
COc1ccc(C2C=C(c3ccc(Br)cc3)Nc3nc(N4C(=O)CCC4=O)nn32)cc1 (stereo not given)	1	-9	-10	-3	113*[fluorescence artefact?]	1.9
Cc1cc(C)nc(Nc2n[nH]c(-c3ccc(N)cc3)n2)n1	-6	-1	20	8	5	2.4*
Cc1ccc(S(=O)(=O)N2CCN(c3nc(C(C)C)c4c(c3C#N)CC(C)(C)OC4)CC2)cc1	0	-15	-2	-2	9	1.8
O=C(CSc1nnc(-c2ccc(Cl)cc2Cl)n1C1CCCCC1)N1CCCC1	-1	-5	10	2	2	2*
C=CCc1c(C)nc(SCC(N)=O)[nH]c1=O	5	-13	5	-3	4	1
CCOC(=O)C(CC)Sc1nc2c(c(=O)[nH]c(=O)n2C)n1CCc1ccccc1 (stereo not given)	1	-11	-33	-2	6	2.8*
CC(=O)CCN1CCOCC1	-11	-9	-10	11	2	1.2
CCOC(=O)c1[nH]cnc1C(=O)Nc1ccncc1	-19	-7	-2	14	2	2.5*
N#CC(c1ccccc1)(c1ncc(C(F)(F)F)cc1Cl)N1CCOCC1 (stereo not given)	13	-13	24	-10	7	1.3
Cc1ccc(NC(=S)NNC(=O)c2c([N+](=O)[O-])c(C)nn2C)cc1	8	3	-17	-7	-8	2.5*
C(=C\CSc1ncn[nH]1)/CSc1ncn[nH]1	3	0	18	-4	6	2.7*
Clc1cccc(-c2nnc(SCc3nc4ccccc4[nH]3)n2Cc2ccco2)c1	4	-14	18	-6	11	2.2*
COc1ccc(N(CC(=O)Nc2cccc(C)c2)S(=O)(=O)c2c(C)n[nH]c2C)cc1	4	-13	2	-6	5	1.9
Cc1nnc(N2C(=O)C(O)=C(C(=O)c3ccco3)C2c2ccc(C(C)(C)C)cc2)s1 (stereo not given)	-7	-1	-23	2	92*[fluorescence artefact?]	.
CN1C=CC2=C(C#N)C(N)C(C#N)(C#N)[C@H](c3ccccc3)[C@H]2C1 (stereo not given in full)	-1	-7	-11	3	60*	.
CCCOc1cccc(-c2cc(-c3n[nH]c(=S)n3CC)c3ccccc3n2)c1	24	-13	1	-20	-1	1.4
